Among the data in PubChem BioAssay AID743214 (The Scripps Research Institute Molecular Screening Center, 2013) are inhibition values, retold here.

In all, about 2,100 compounds went through this assay and about 10 (0.5%) were called active. These entries were drawn from the full list. A number with no mark means an inactive call.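 The calls were made as follows: active = mean triplicate inhibition above the solvent-only control wells' mean plus 3 SD (cut at about 12% in these data); inactive = the rest.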

Sequence of Disintegrin and metalloproteinase domain-containing protein 17 (Homo sapiens) (P78536 215-824 limits assumed): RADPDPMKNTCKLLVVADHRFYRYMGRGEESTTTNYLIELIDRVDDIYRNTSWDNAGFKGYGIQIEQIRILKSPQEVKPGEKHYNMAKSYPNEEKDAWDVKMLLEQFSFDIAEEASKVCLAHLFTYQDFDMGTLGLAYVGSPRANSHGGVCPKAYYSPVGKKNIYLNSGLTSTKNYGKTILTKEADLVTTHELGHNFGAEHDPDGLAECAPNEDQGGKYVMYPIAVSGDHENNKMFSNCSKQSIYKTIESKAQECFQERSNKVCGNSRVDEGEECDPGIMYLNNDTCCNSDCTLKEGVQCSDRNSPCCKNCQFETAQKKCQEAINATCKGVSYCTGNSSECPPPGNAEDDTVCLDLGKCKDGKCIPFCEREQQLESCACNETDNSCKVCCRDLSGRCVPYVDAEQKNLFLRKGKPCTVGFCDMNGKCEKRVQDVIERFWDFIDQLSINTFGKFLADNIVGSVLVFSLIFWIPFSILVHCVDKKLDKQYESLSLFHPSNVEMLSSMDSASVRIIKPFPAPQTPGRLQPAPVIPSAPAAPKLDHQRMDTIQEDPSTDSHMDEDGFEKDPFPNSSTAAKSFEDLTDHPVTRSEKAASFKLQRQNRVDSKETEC

For the test, the target named is Disintegrin and metalloproteinase domain-containing protein 17 (Homo sapiens) (UniProt P78536). The experiment in a line: ADAM17 inhibitors, counter-screen for ADAM10 exosite inhibitor project, biochemical, QFRET, high throughput (AID 743214).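 Also: 0% = DMSO wells and 100% = marimastat wells.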 Conditions: ADAM17 QFRET peptide cleavage, EDANS fluorescence; at 6.95 µM; stronger effect = higher value. A digest of the protocol:
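Assay system – ADAM17 protease with quenched-FRET EDANS/DABCYL peptide substrate · Amount – ADAM17 2X stock, 20 nM · Schedule – 30 min compound–enzyme preincubation, then 3 h reaction, both 25 °C · Measured by – EDANS fluorescence 359/460 nm · Read-out – percent inhibition of ADAM17 cleavage · Replicates – each compound tested in triplicate wells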
The term inhibition denotes the relative decrease from the control value, in per cent. For the molecule `Cn1c(CNc2nc(-c3ccccc3)cs2)nnc1SCC(=O)c1ccccc1`, the inhibition is 0.06%.

`COc1ccc(C(CCN(Cc2ccc(OC)c(OC)c2)C(=O)CCl)c2ccccc2)cc1` (stereo unspecified): the inhibition is 1.03%. The figure for `CCOc1cc(/C=N/NC(=O)c2cc(-c3ccccc3)nc3ccccc23)ccc1O` is 4.94%; for `O=C(CSC1=NCCS1)Nc1nc(-c2ccccc2)cs1` it is 0.66%. Regarding `COc1ccc(OCCCn2cccc2/C=C2/C(=N)N3OC(C)=CC3=NC2=O)cc1`, the inhibition was 0.03%. As for `Cc1ccc(/C=N/NC(=O)CSc2nc3ccccc3o2)cc1`, the figure is 0.11%; as for `COc1cc(/C=C2/SC(=S)N(Cc3ccccc3)C2=O)cc(OC)c1O`, 3.03%.

As to `CN(C)S(=O)(=O)c1cccc(NC(=O)COC(=O)C2(c3ccccc3F)CCCC2)c1`, the inhibition is 0.96%. The figure for `N/C(Cc1ccc([N+](=O)[O-])cc1)=N\OC(=O)COc1ccc2ccccc2c1` is 1.74%; for `O=C1NC(Nc2nc3ccccc3s2)(C(F)(F)F)C(=O)N1C1CCCCC1` (stereo unspecified) it is 0.94%. The figure for `COc1cc(C2CC(=O)N3CN(Cc4ccccc4)CSC3=C2C#N)ccc1OCc1ccccc1` (stereo unspecified) is 2.1%. Consider `O=C(OCc1ccc(-c2ccccc2)cc1)c1cccc(O)c1`, for which the inhibition is 4.02%. With `COC(=O)[C@@]12C[C@@H](CC(=O)NCCCCc3ccccc3)C(=O)N(CCc3ccc(OC)c(OC)c3)C1=CCC(C)(C)C2`, the inhibition is 0.87%. As for `COc1cc(Cl)c(S(=O)(=O)N2CCN(Cc3ccc4c(c3)OCO4)CC2)cc1Cl`, the figure is 1.24%. On to `CCOc1ccc(Nc2oc(Cc3ccccc3)nc2C#N)cc1`, for which the inhibition is 1.58%.

Turning to `CCOc1ccc(Br)cc1S(=O)(=O)Nc1ccc(C(=O)OC(C)C(=O)N(C)c2ccccc2)cc1` (stereo unspecified), the inhibition was 2.71%. For `C=CCC[C@@H](Cc1ccc(F)cc1)C(=O)O[C@H](CNC(=O)[C@H](CC=C)CC(=O)N(CCO)Cc1ccccc1)c1ccccc1`, the inhibition is 3.84%. As for `O=C(Cc1ccc(Cl)c(Cl)c1)Nc1ccc(SC(F)F)cc1`, the figure is 2.25%; as for `CC(C)(C)c1ccc(S(=O)(=O)NCC2CCN(C(=O)C(=O)c3cc4ccccc4o3)CC2)cc1`, 1.76%. The figure for `COc1ccc(Cl)cc1NC(=O)COC(=O)C(CC(C)C)N1C(=O)C2CC=CCC2C1=O` (stereo unspecified) is 0.79%; for `CC(C)(C)c1ccc(C(=O)Nc2cc(Cl)c(Br)cc2C(=O)O)cc1` it is 0.16%; for `CCCCCc1c(-c2ccc(OC)c(OC)c2)ncn1CCc1ccccc1OC` it is 1.69%. As for `Cc1ccc(NS(=O)(=O)c2ccc(C)c(NC(=O)COc3ccc4ccccc4c3)c2)c(C)c1`, the figure is 4.43%; as for `COc1ccc(NS(=O)(=O)c2ccc(C)c(C(=O)NNC(=O)c3csc(N4CCOCC4)n3)c2)cc1`, 1.55%.

As to `O=C(COC(=O)CCCSc1nc2ccccc2[nH]1)Nc1ccc(Oc2ccccc2)cc1`, the inhibition is 3.79%.

For the molecule `Cc1cccc(CCNS(=O)(=O)c2ccc(S(=O)(=O)NC3CCCC3)cc2)c1`, the inhibition is -0.14%.

For the molecule `O=C(CSCc1ccc(Br)cc1)Nc1ccc(S(=O)(=O)N2CCCCCC2)cc1`, the inhibition is 3.71%.

Take `O=Cc1cn(CCOc2ccc(F)cc2)c2ccccc12`: the inhibition was -0.11%.

Turning to `O=C(Nc1cccc(S(=O)(=O)Nc2ccc(Cl)cc2)c1)c1ccc2c(c1)OCCO2`, the inhibition was 2.96%. On to `COc1cccc(NC(=O)CN2CCN(c3nc(-c4cccc(OC)c4)cs3)CC2)c1`, for which the inhibition is 2.32%. The figure for `Cc1ccc(NC(=O)c2nc[nH]c2C(=O)N[C@@H](CCCCNC(=O)OC(C)(C)C)C(=O)OC(C)(C)C)cc1` is 3.32%; for `S=c1[nH]cc(-c2ccc(Cl)cc2)n1-c1ccccc1` it is 0.72%.

For `CCC1(C)Cc2c(sc3nnn(CC(=O)Nc4ccc(Cl)cc4)c(=O)c23)CO1` (stereo unspecified), the inhibition is 1.24%.

Turning to `CC(C)(C)N1C(=O)[C@H]2[C@@H](c3ccc(Br)cc3)N3C(=O)N(c4cccc(Cl)c4)C(=O)[C@@]3(C)[C@H]2C1=O`, the inhibition is 0.76%.

Take `Cc1ccc(S(=O)(=O)N(CC(=O)Nc2cccnc2)c2ccc(Br)cc2)cc1`: the inhibition is 0.35%. As for `O=C(NCCc1ccc(Cl)cc1Cl)c1cc([N+](=O)[O-])c[nH]c1=O`, the figure is 0.13%.

Regarding `O=S(=O)(c1cccc(S(=O)(=O)N2CCC(n3nnc4ccccc43)CC2)c1)N1CCCCC1`, the inhibition is 0.16%. As for `C#CCN(C[C@H]1[C@H](OC(=O)NC2CCCC2)[C@H](OC(=O)NC2CCCC2)C[C@H]2C(=O)N(c3ccccc3)C(=O)[C@@H]12)S(=O)(=O)c1ccc(C)cc1`, the figure is 1.32%; as for `COc1ccc([C@@H]2[C@@H]3C(=O)N(C(C)(C)C)C(=O)[C@@H]3[C@]3(Cc4ccccc4)C(=O)N(c4cccc(Br)c4)C(=O)N23)cc1`, 2.34%.

As for `O=C(CC(O)(C(F)(F)F)C(F)(F)F)Nc1ccc(Cl)c(Cl)c1`, the inhibition is 1.21%. The figure for `O=S(=O)(c1ccccc1)N(Cc1cccc(F)c1)c1ccccc1` is 0.96%; for `C=C(C)COc1ccc(-c2n[nH]c(C)c2-c2ccccc2)c(O)c1` it is 3.15%; for `COc1ccc(C(N)c2csc(NC(=O)Nc3cccc(C(F)(F)F)c3)n2)cc1` (stereo unspecified) it is 1.65%. As for `COC(=O)C1NN=C(C(=O)c2ccc(Br)cc2)C1c1cccc(Br)c1` (stereo unspecified), the figure is 1.16%. Consider `CCC(C(=O)OCC(=O)Nc1ccccc1-c1ccccc1)c1ccccc1` (stereo unspecified), for which the inhibition was 1.36%. As for `COc1cccc(C2CC(c3ccccc3)=NN2S(=O)(=O)c2ccccc2)c1OC` (stereo unspecified), the figure is 1.14%; as for `Cc1ccc(S(=O)(=O)N2CCN(C(=O)COC(=O)c3c(C)cc(C)cc3C)CC2)c(C)c1`, 1.25%; as for `CC(N=Cc1nc(-c2ccccc2)oc1O)c1ccccc1` (stereo unspecified), 1.57%. With `Cc1cccc(C2c3[nH]c4ccccc4c3CCN2C(=O)c2cc(-c3cccn3C)n[nH]2)n1` (stereo unspecified), the inhibition was 2.55%. The figure for `COc1ccc([C@H]2CC(=O)C=C(c3ccc(OC(F)(F)F)cc3)C2)cc1OC` is 0.8%; for `O=C(CC1SC(=Nc2ccccc2)N(Cc2ccccn2)C1=O)Nc1cccc(Cl)c1` (stereo unspecified) it is 2.48%.
